Compound activity (PubChem)
Rows were chosen to be rich in hits. Some 5.9% of all compounds tested hit in one or more screens of this group.
T cruzi growth = T. cruzi intracellular proliferation inhibitors, primary screen, cell-based, beta-gal Tulahuen parasites, NIH3T3 host, luminescence; T. cruzi beta-gal in NIH3T3, GalScreen luminescence, 90 h; inhibition, % at 8.34 µM; actives 5.9% (n = 77,000); AID 624255, 2012;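 active = mean inhibition above about 93%, with at least 55% of replicates each passing it, limit read from the data, passing the limit was not always enough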
Pf Dd2 inh = P. falciparum Dd2 growth inhibitors, primary screen, SYBR Green fluorescence, single dose replicates; 72 h; stronger effect = lower value; activity change, % at 10 µM; actives 2.3% (n = 94,000); AID 1159554, 2015; in the data active = activity change below about -80%
GASC1 inh = inhibitors of GASC-1 (KDM4C) histone demethylase, primary screen, biochemical, single concentration HTS; inhibition, % at 12.5 µM; Lysine-specific demethylase 4C (Homo sapiens), Q9H3R0; actives 0.15% (n = 96,000); GST-KDM4C 2-372, H3K9me3 peptide, LANCE TR-FRET;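 active = mean replicate inhibition above about 25%, with at least 55% of replicates also reaching it, limit read from the data, passing the limit was not always enough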
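Test system – GST-tagged GASC-1 (JMJD2C) catalytic fragment, aa 2-372 · Medium – HEPES buffer, pH 7.5, plus ascorbate · Reagent – H3K9me3 peptide with Fe(II)/2OG · Compound – one test concentration per compound · Timing – 30 min reaction, 60 min detection, RT · Technique – TR-FRET with Eu antibody and ULight streptavidin, EDTA stop · Read-out basis – inhibition from TR-FRET ratio decrease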
IDH1 mut inh = inhibitors of IDH1 R132H reductase, primary screen, biochemical, plate reader, single point. diaphorase/resazurin fluorescence, 60 min. Isocitrate dehydrogenase [NADP] cytoplasmic (Homo sapiens), O75874. inhibition, % at 10 µM. AID 624101, 2012. actives 0.18% (n = 70,000); in the data active = inhibition above about 34%;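 also: 0% = DMSO and 100% = no enzyme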
Target sequence (O75874 whole entry R132H): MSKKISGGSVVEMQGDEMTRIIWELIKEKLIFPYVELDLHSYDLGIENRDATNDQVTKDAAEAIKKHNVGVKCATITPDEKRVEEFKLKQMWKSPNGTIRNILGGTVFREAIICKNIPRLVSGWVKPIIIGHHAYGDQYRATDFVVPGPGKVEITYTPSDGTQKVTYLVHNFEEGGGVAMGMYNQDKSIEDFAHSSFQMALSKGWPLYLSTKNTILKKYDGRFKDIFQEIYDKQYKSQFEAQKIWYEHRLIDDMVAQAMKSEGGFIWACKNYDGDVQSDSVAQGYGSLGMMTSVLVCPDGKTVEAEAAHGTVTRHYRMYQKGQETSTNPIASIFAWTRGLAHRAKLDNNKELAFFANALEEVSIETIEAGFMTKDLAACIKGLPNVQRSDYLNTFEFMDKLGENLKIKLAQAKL
The depositor's hits bear a star; ! = not confirmed by another sample.

C[C@@H]1CN([C@H](C)CO)C(=O)c2cccc(NS(=O)(=O)c3cn(C)cn3)c2O[C@H]1CN(C)C(=O)Nc1ccccc1 was read as T cruzi growth 17, Pf Dd2 inh 6 and GASC1 inh 8.
`CCCN(C)C[C@H]1Oc2ncc(C#Cc3ccc(OC)cc3)cc2C(=O)N([C@@H](C)CO)C[C@H]1C` gave Pf Dd2 inh -87*, GASC1 inh -3 and IDH1 mut inh 0.
Screening O=C(C1CCCC1)N1CC(=O)N2[C@H](C1)[C@H](c1ccc(C#Cc3cccc(F)c3)cc1)[C@@H]2CO returned Pf Dd2 inh -24.
C[C@@H]1CN([C@H](C)CO)C(=O)c2cc(NC(=O)CCC(F)(F)F)ccc2O[C@@H](C)CCCCO[C@@H]1CN(C)S(=O)(=O)c1cccs1 was read as T cruzi growth 68, Pf Dd2 inh -85*, GASC1 inh 0 and IDH1 mut inh -1.
For C[C@H](CO)N1C[C@H](C)[C@H](CN(C)Cc2cccc(C(=O)O)c2)Oc2cc(C3=CCCCC3)ccc2S1(=O)=O the results were T cruzi growth 50, Pf Dd2 inh -31 and GASC1 inh 2.
For COc1ccc(NC(=O)Nc2ccc3c(c2)C(=O)N([C@@H](C)CO)C[C@@H](C)[C@@H](CN(C)Cc2ccc(C(F)(F)F)cc2)OCCCC[C@H](C)O3)cc1 the results were T cruzi growth 75, Pf Dd2 inh -76, GASC1 inh 0 and IDH1 mut inh 0.
`O=C(Nc1ccccc1)N1CCCCN2[C@H](C1)[C@H](c1ccc(-c3ccncc3)cc1)[C@@H]2CO` gave T cruzi growth 63, Pf Dd2 inh 25 and GASC1 inh 1.
COc1ccc(S(=O)(=O)Nc2ccc3c(c2)C(=O)N([C@@H](C)CO)C[C@H](C)[C@@H](CN(C)C(=O)c2ccccc2)OCCCC[C@@H](C)O3)cc1 was read as T cruzi growth 5, Pf Dd2 inh -89*, GASC1 inh -1 and IDH1 mut inh 2.
Screening COc1cccc(S(=O)(=O)N(C)C[C@H]2OCc3ccccc3-c3ccccc3C(=O)N([C@H](C)CO)C[C@H]2C)c1 returned T cruzi growth 59, Pf Dd2 inh -19, GASC1 inh 0 and IDH1 mut inh -10.
`COCC#Cc1ccc2c(c1)O[C@H](CN(C)Cc1cccnc1)[C@H](C)CN([C@H](C)CO)S2(=O)=O` gave T cruzi growth 9, Pf Dd2 inh 9, GASC1 inh 0 and IDH1 mut inh 0.
Cc1ccc(S(=O)(=O)N(C)C[C@@H]2OCCCC[C@H](C)Oc3ccc(NC(=O)Nc4cccc5ccccc45)cc3C(=O)N([C@H](C)CO)C[C@H]2C)cc1 was read as Pf Dd2 inh -82*, GASC1 inh 1 and IDH1 mut inh 1.
Screening CCS(=O)(=O)N1CCCCN2[C@H](C1)[C@@H](c1ccc(C#Cc3ccccc3OC)cc1)[C@@H]2CO returned T cruzi growth 86, Pf Dd2 inh -82* and GASC1 inh -4.
Screening CNC[C@H]1Oc2ccc(NC(=O)Cc3ccccc3)cc2C(=O)N([C@@H](C)CO)C[C@@H]1C returned T cruzi growth -4, Pf Dd2 inh 3, GASC1 inh 0 and IDH1 mut inh 5.
For C[C@@H]1CCCCO[C@H](CN(C)C(=O)NC2CCCCC2)[C@H](C)CN([C@H](C)CO)C(=O)c2cc(NS(=O)(=O)c3cccs3)ccc2O1 the results were T cruzi growth 26, Pf Dd2 inh -82* and GASC1 inh 0.
`C[C@@H]1CN([C@@H](C)CO)S(=O)(=O)c2ccc(-c3cccc(F)c3)cc2O[C@H]1CN(C)C` gave T cruzi growth -34, GASC1 inh 0 and IDH1 mut inh 0.
`COc1ccc2c3c([nH]c2c1)[C@H](CO)N(Cc1ccccc1)CC31CCN(CC2CC2)CC1` gave Pf Dd2 inh -93* and GASC1 inh 1.
`C[C@@H]1CN([C@H](C)CO)C(=O)CCCn2cc(nn2)CO[C@@H]1CN(C)C(=O)Nc1ccc(N2CCN(C)CC2)cc1` gave T cruzi growth 24, Pf Dd2 inh -5, GASC1 inh 2 and IDH1 mut inh 1.
`CO[C@H]1CN(C)C(=O)c2ccc(NC(=O)c3ccccc3)cc2OC[C@@H](C)N(C)C[C@@H]1C` gave T cruzi growth 6, GASC1 inh 0 and IDH1 mut inh 0.
Screening C[C@@H]1CN([C@@H](C)CO)C(=O)c2cc(NS(=O)(=O)c3ccccc3)ccc2O[C@H]1CN(C)Cc1ccc(C(F)(F)F)cc1 returned T cruzi growth 94, Pf Dd2 inh 10 and GASC1 inh 0.
`COc1ccc2c3c([nH]c2c1)[C@@H](CO)N(Cc1ccccc1F)CC31CCN(C(=O)C2CCOCC2)CC1` gave Pf Dd2 inh -91* and GASC1 inh 0.
`COCC#Cc1ccc(CC[C@H]2O[C@H]3CC[C@@H](CO)O[C@H]3C[C@@H]2n2cc(C3CC3)nn2)cc1` gave Pf Dd2 inh -89*.
Screening CS(=O)(=O)Nc1ccc2c(c1)[C@@H]1C[C@@H](CC(=O)NCC3CC3)O[C@@H](CO)[C@@H]1O2 returned T cruzi growth -9, Pf Dd2 inh 14, GASC1 inh 1 and IDH1 mut inh -2.
OC[C@@H]1Nc2ccc(C#Cc3cccc(F)c3)cc2[C@H]2NCC[C@@H]12 was read as Pf Dd2 inh -88* and GASC1 inh -1.
Screening C[C@@H]1CN([C@@H](C)CO)C(=O)c2cccc(NC(=O)CCCCCC(=O)Nc3ccccc3N)c2O[C@@H]1CN(C)S(=O)(=O)c1ccccc1 returned Pf Dd2 inh -90* and GASC1 inh 0.
`CC(C)NC(=O)N[C@H]1CC[C@H](CCNC(=O)C2CCC2)O[C@H]1CO` gave Pf Dd2 inh 2, GASC1 inh 27* and IDH1 mut inh 0.
`CNC[C@H]1Oc2ncc(C#Cc3cccc(OC)c3)cc2C(=O)N([C@H](C)CO)C[C@H]1C` gave T cruzi growth 76, Pf Dd2 inh -83*, GASC1 inh -3 and IDH1 mut inh -1.
